# Experimental data: ChEMBL document CHEMBL1124509, “Synthesis, cytotoxicity, and antiviral activity of certain 7-[(2-hydroxyethoxy)methyl]pyrrolo[2,3-d]pyrimidine nucleosides related to toyocamycin and sangivamycin” (J Med Chem, 1989)
# Tested on: not listed separately
# Test: Cytotoxicity against Monkey kidney cells(BSC-1 cells)
# Format: cell-based
# Settings: Cercopithecidae
row,SMILES,IC50 [µM]
1,COC(=N)c1cn(COCCO)c2ncnc(N)c12,> 100
2,N#Cc1cn(COCCO)c2ncnc(N)c12,> 320
3,NC(=NO)c1cn(COCCO)c2ncnc(N)c12,> 100
4,Nc1nc2c(ncn2COCCO)c(=O)[nH]1 [ACYCLOVIR],> 100
5,CC(=O)OCCOCn1cc(C#N)c2c(N)ncnc21,> 100
6,NC(=S)c1cn(COCCO)c2ncnc(N)c12,> 100
7,NC(=O)c1cn(COCCO)c2ncnc(N)c12,> 100
8,NNC(=O)c1cn(COCCO)c2ncnc(N)c12,> 100
9,N#Cc1cnc2n(COCCO)cnc(N)c1-2,> 100
10,Nc1ncnc2c1ccn2COCCO,> 100
11,Nc1nc2c(ncn2COC(CO)CO)c(=O)[nH]1 [GANCICLOVIR],> 100

# Tested on: Human alphaherpesvirus 1
# Test: Antiviral activity was determined against Herpes simplex virus type 1 by Plaque-reduction assay
# Format: functional, organism-based
# Settings: not given
# Outline: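 BSC-1 monolayers (MEM with Earle's salts, 10% FBS) infected with HSV-1 strain S-148, about 100 PFU per 0.2 mL; compound dissolved in overlay medium; plaques counted. IC50 by regression of percent inhibition on log concentration. Acyclovir or ganciclovir positive control, with sets rejected beyond 1.5 SD of control mean.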
row,SMILES,IC50 [µM]
1,COC(=N)c1cn(COCCO)c2ncnc(N)c12,> 100
2,N#Cc1cn(COCCO)c2ncnc(N)c12,> 320
3,NC(=NO)c1cn(COCCO)c2ncnc(N)c12,> 100
4,Nc1nc2c(ncn2COCCO)c(=O)[nH]1 [ACYCLOVIR],3.9
5,CC(=O)OCCOCn1cc(C#N)c2c(N)ncnc21,> 100
6,NC(=S)c1cn(COCCO)c2ncnc(N)c12,> 100
7,NC(=O)c1cn(COCCO)c2ncnc(N)c12,> 100
8,NNC(=O)c1cn(COCCO)c2ncnc(N)c12,> 100
9,N#Cc1cnc2n(COCCO)cnc(N)c1-2,> 100
10,Nc1ncnc2c1ccn2COCCO,> 100
11,Nc1nc2c(ncn2COC(CO)CO)c(=O)[nH]1 [GANCICLOVIR],2.3

# Tested on: Human betaherpesvirus 5
# Test: Antiviral activity against Human cytomegalovirus in a plaque-reduction assay
# Format: functional, organism-based
# Settings: not given
# Outline: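 HFF monolayers (MEM with Earle's salts, 10% FBS) infected with plaque-purified Towne strain HCMV, about 50 PFU per 0.2 mL inoculum; compound dissolved in overlay medium; plaques counted. IC50 from linear regression of percent inhibition against log concentration. Ganciclovir or acyclovir positive control run; sets rejected if control deviated >1.5 SD from its mean.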
row,SMILES,IC50 [µM]
1,COC(=N)c1cn(COCCO)c2ncnc(N)c12,> 100
2,N#Cc1cn(COCCO)c2ncnc(N)c12,> 100
3,NC(=NO)c1cn(COCCO)c2ncnc(N)c12,> 100
4,CC(=O)OCCOCn1cc(C#N)c2c(N)ncnc21,> 100
5,NC(=S)c1cn(COCCO)c2ncnc(N)c12,11
6,NC(=O)c1cn(COCCO)c2ncnc(N)c12,> 320
7,NNC(=O)c1cn(COCCO)c2ncnc(N)c12,> 100
8,N#Cc1cnc2n(COCCO)cnc(N)c1-2,> 320
9,Nc1ncnc2c1ccn2COCCO,> 100
10,Nc1nc2c(ncn2COC(CO)CO)c(=O)[nH]1 [GANCICLOVIR],7.9

# Species: Homo sapiens
# Test: Cytotoxicity against Normal human diploid cells (human foreskin fibroblasts cells)
# Settings: Fibroblast
row,SMILES,IC50 [µM]
1,COC(=N)c1cn(COCCO)c2ncnc(N)c12,> 100
2,N#Cc1cn(COCCO)c2ncnc(N)c12,> 100
3,NC(=NO)c1cn(COCCO)c2ncnc(N)c12,> 100
4,Nc1nc2c(ncn2COCCO)c(=O)[nH]1 [ACYCLOVIR],> 100
5,CC(=O)OCCOCn1cc(C#N)c2c(N)ncnc21,> 100
6,NC(=S)c1cn(COCCO)c2ncnc(N)c12,100
7,NC(=O)c1cn(COCCO)c2ncnc(N)c12,> 320
8,NNC(=O)c1cn(COCCO)c2ncnc(N)c12,> 100
9,N#Cc1cnc2n(COCCO)cnc(N)c1-2,> 320
10,Nc1ncnc2c1ccn2COCCO,> 100
11,Nc1nc2c(ncn2COC(CO)CO)c(=O)[nH]1 [GANCICLOVIR],> 100

# Tested on: not listed separately
# Test: Cytotoxicity against human neoplastic cell line (KB)
# Format: cell-based
# Settings: not given
# Outline: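 KB cells (MEM with Hank's salts, 5% FBS) exposed to compound; incorporation of radioactive precursors, including [3H]dThd, into DNA, RNA and protein measured. An IC50 for each was obtained by regression on log concentration, and the three IC50s were averaged. Averages of two to four experiments.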
row,SMILES,IC50 [µM]
1,N#Cc1cn(COCCO)c2ncnc(N)c12,> 100
2,Nc1nc2c(ncn2COCCO)c(=O)[nH]1 [ACYCLOVIR],> 100
3,NC(=S)c1cn(COCCO)c2ncnc(N)c12,> 100
4,NC(=O)c1cn(COCCO)c2ncnc(N)c12,> 100
5,Nc1ncnc2c1ccn2COCCO,> 320
6,Nc1nc2c(ncn2COC(CO)CO)c(=O)[nH]1 [GANCICLOVIR],1000

# Tested on: L1210
# Test: Antiproliferative testing in vitro and its ability to inhibit the growth of L1210 murine leukemia cells determined at a concentration of 100 uM.
# Format: functional, Mus musculus
# Settings: not given
# Outline: (§1)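 L1210 mouse leukemia cells grown in static suspension culture in Fischer's medium for 3 days with test compound. Growth rate was taken as the slope of semilog cell number versus time, expressed as control doubling time as percent of treated doubling time, i.e. treated growth relative to control.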
row,SMILES,"Growth rate, % of control [%]"
1,N#Cc1cn(COCCO)c2ncnc(N)c12,100
2,NC(=NO)c1cn(COCCO)c2ncnc(N)c12,89
3,NC(=O)c1cn(COCCO)c2ncnc(N)c12,100
4,NNC(=O)c1cn(COCCO)c2ncnc(N)c12,92

# Tested on: L1210
# Test: Antiproliferative testing in vitro and its ability to inhibit the growth of L1210 murine leukemia cells determined at a concentration of 10 uM.
# Format: functional, Mus musculus
# Parameters: scale not given: the % may be the effect or the level left
# Settings: not given
# Outline: as §1
row,SMILES,Control [%]
1,COC(=N)c1cn(COCCO)c2ncnc(N)c12,108

# Tested on: L1210
# Test: Antiproliferative testing in vitro and its ability to inhibit the growth of L1210 murine leukemia cells determined at a concentration of 10 uM.
# Parameters: scale not given: the % may be the effect or the level left
# Settings: not given
row,SMILES,Control [%]
1,NC(=S)c1cn(COCCO)c2ncnc(N)c12,93
